# Only a selection was taken, and hits are over-represented in it overall.
# XBP1 UPR activ – activators of adaptive XBP1 UPR arm, primary screen, cell-based, CHO-XBP1 luciferase reporter, luminescence, uHTS. IRE1-XBP1 UPR activation; percent of tunicamycin response, DMSO as zero. activation, % at 20 µM. 330,000 tested, 0.33% active. AID 463104, 2010;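 active means versus positive control, 20 µM dose yields 30% or more activation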;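 further: 100% = tunicamycin at 10 µg/mL and 0% = DMSO only wells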
#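 Material: CHO cell line with stable XBP1 luciferase reporter; buffer or medium: F12 medium containing 10% fetal bovine serum; compound: single point, 20 µM final compound, 1% DMSO; incubation: 6 h treatment, 37 °C; measured by: glow luminescence from Steady-Glo reagent; evaluation: activation, % of tunicamycin; control set: tunicamycin high, DMSO low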
# VLA-4 inh – inhibition in human VLA-4 binding assay, primary screen, VLA-4 allosteric modulator project, MLPCN library, flow cytometry, VLA-4 expressing cells | Integrin alpha-4 (Homo sapiens), P13612 | ligand binding flow cytometry | inhibition, % (about 7 µM as worked out from the volumes in the protocol) | 330,000 tested, 0.2% active | AID 2557, 2010; in the data active means inhibition above about 50%
# B2AR ag – beta2AR agonists driving receptor internalization, primary screen, cell-based, FAP fluorogen, flow cytometry. 340,000 tested, 0.43% active. response, % (no concentration beside the values). Beta-2 adrenergic receptor (Homo sapiens), P07550. AID 504454, 2011. Am2.2-beta2AR cells;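 active means response above a set limit, near 3 SD of response in nonfluorescent compounds, cut at about 42% in these data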
# Target sequence (P07550 whole entry, looked up): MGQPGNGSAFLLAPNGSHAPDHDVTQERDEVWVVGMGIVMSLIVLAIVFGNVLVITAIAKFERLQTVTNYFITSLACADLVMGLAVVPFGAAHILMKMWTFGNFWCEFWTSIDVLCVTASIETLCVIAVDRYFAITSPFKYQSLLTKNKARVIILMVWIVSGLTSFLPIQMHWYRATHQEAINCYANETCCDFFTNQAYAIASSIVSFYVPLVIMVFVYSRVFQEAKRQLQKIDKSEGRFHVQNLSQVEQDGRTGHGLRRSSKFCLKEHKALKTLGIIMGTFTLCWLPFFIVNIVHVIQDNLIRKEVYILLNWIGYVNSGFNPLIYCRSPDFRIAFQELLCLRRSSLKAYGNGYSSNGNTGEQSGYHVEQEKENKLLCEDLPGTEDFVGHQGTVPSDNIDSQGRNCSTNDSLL
# CHOP UPR activ – activators of apoptotic CHOP UPR arm, primary screen, cell-based, CHO-CHOP luciferase reporter, luminescence, uHTS. activation, % at 10 µM. 330,000 tested, 0.34% active. UPR activation; percent of tunicamycin response over DMSO baseline;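 active means at 10 µM dose, activation of 40% or more, normalized to positive control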;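 further: 100% = tunicamycin at 10 µg/mL and 0% = DMSO alone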
#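 Assay system: CHO cells with stable CHOP pathway luciferase reporter; Buffer or medium: F12 plus 10% serum; Times: 16-18 h cell attachment, then 6 h compound exposure, 37 °C; Signal: luciferase luminescence; Read-out basis: percent activation relative to tunicamycin control; Control set: tunicamycin high control, DMSO low control.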
# CHOP inhibitor – inhibitors of CHOP promoter induction, primary screen, cell-based, unfolded protein response, luciferase reporter. CHO-K1 CHOP-promoter luciferase, tunicamycin-induced, 15-18 h. inhibition, % at 10 µM. 220,000 tested, 3.8% active. AID 2732, 2010;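 active means compounds that reduced the stress-induced luciferase reporter signal by more than about 70% of percent inhibition, limit read from the data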;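 further: 0% = tunicamycin plus vehicle and 100% = wells without tunicamycin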
# CHOP inh conf – retest of CHOP induction inhibitors, confirmation, cell-based; shares compounds with CHOP inhibitor; CHO-CHOP promoter luciferase reporter, tunicamycin-induced, luminescence; inhibition, % at 10 µM; 2,100 tested, 45% active; AID 504437, 2011;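 active means mean of three repeat readings of reporter signal inhibition above a set limit, cut at about 70% in these data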;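 further: 0% = tunicamycin plus vehicle and 100% = wells lacking tunicamycin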
# * = called active by the depositor; nt = no result given.
SMILES,XBP1 UPR activ,VLA-4 inh,B2AR ag,CHOP UPR activ,CHOP inhibitor,CHOP inh conf
O=C(Nc1cccc(-c2nc3ncccc3o2)c1)c1sc2ccccc2c1Cl,1.2,5.5,29.8,0.4,103.6*,103.4*
CCc1cccc(C)c1NC(=O)CN1C(=O)NC(CCc2ccccc2)C1=O (stereo unspecified),-0.7,-5.3,-5.6,1.2,nt,nt
Cc1ccc(-n2nc(C)c3c2OC(N)=C(C#N)C3c2ccccc2F)cc1 (stereo unspecified),-10.1,1.5,4.5,-3.8,96.5*,4.6
C/C(=N\N=C(c1ccccc1)c1ccccc1)c1cccs1,-1.8,-1.9,24.4,2.5,33.1,nt
Fc1ccc(N/N=C/c2ccncc2)c(F)c1,1.6,1.8,3.8,3.2,-4.9,nt
CCCCCCCOC(=O)c1nc(Cl)c(Cl)c(N)c1Cl,0.8,5.5,-3.3,0.7,98.7*,54.6
CCN1CCN(Cc2ccc(NC(=O)c3cc(NC(=O)c4ccc5n[nH]nc5c4)cc(OC)c3)cc2C(F)(F)F)CC1,-0.5,-10.6,-4.0,0.3,-1.7,nt
CC(NO)/C(=N\O)c1cccs1 (stereo unspecified),-3.2,17.7,-1.2,0.5,106.3*,40.0
CCOC(=O)c1c2c(n(-c3ccc(OC)cc3)c1C)C(=O)C(=O)c1ccccc1-2,nt,nt,11.8,nt,nt,nt
COc1ccc(-c2c(-c3cc(OC)cc(OC)c3)sc3ccc(OC)cc23)cc1,-3.0,-3.8,-10.8,-0.2,nt,nt
Cc1ccc(C(=O)OCN2C(=O)c3ccccc3C2=O)cc1S(=O)(=O)N1CCOCC1,-1.1,-2.9,-3.0,1.1,nt,nt
CCCCN(CCCC)C(=O)c1cc(Cl)ccc1[N+](=O)[O-],0.9,7.2,4.3,-1.2,18.7,nt
CCN(CCO)c1ncnc2c1sc1nc(C(C)C)c3c(c12)CC(C)(C)OC3,13.1,46.1,20.2,0.3,99.2*,102.8*
COc1ccc(CP(=O)(c2ccccc2)c2ccccc2)cc1,-2.3,12.9,6.3,1.2,nt,nt
CC(C(Sc1ccccc1N)c1ccccc1)[N+](=O)[O-] (stereo unspecified),-2.5,21.8,32.5,29.4,105.5*,18.1
Cc1ccccc1C(=O)N1CCN(c2ccc(NC(=O)c3ccc4c(c3)OCCO4)cc2)CC1,-3.9,4.7,33.2,7.0,nt,nt
Cc1ccc2sc(NC(=O)c3ccc(N4C(=O)CCC4=O)cc3)nc2c1C,-0.7,29.1,-0.7,-0.7,100.0*,-20.9
Cc1cc(=O)oc2c(C)c(OCC(=O)Nc3cccnc3)ccc12,-2.1,8.2,-7.3,5.5,nt,nt
COc1ccc(S(=O)(=O)N2CCN(S(=O)(=O)c3ccc4c(c3)OCCO4)CC2)cc1C,-1.9,nt,-0.4,1.4,17.6,nt
O=S(=O)(Nc1ccc(-c2ccc(NS(=O)(=O)c3ccccc3)cc2)cc1)c1ccccc1,nt,nt,17.1,nt,nt,nt
COCCN(Cc1cccs1)S(=O)(=O)c1ccc(-c2ccc(=O)[nH]n2)s1,-3.2,5.5,2.8,-0.1,nt,nt
C(=N\Nc1nc(N2CCCCC2)nc(N2CCCCC2)n1)/c1c[nH]c2ccccc12,1.5,11.0,5.1,5.7,100.8*,42.2
COc1ccc(N(CC(=O)NCCc2ccccc2)C(=O)c2csnn2)cc1OC,0.5,3.5,-2.9,1.2,nt,nt
CC(=O)/C=C/n1c(=S)oc2ccccc21,nt,-22.0,nt,nt,106.1*,115.8*
COc1cccc(/C=N\NC(=O)c2ccc(Cn3cc(Br)c([N+](=O)[O-])n3)o2)c1O,-1.7,7.3,-5.3,0.9,97.0*,-1.0
SMILES,XBP1 UPR activ,VLA-4 inh,B2AR ag,CHOP UPR activ,CHOP inhibitor,CHOP inh conf
NC(=S)n1[nH]c(-c2ccc([N+](=O)[O-])cc2)c(N=Nc2cccc([N+](=O)[O-])c2)c1=O,nt,nt,12.6,nt,102.0*,98.4*
O=C(CSc1cccc2cccnc12)N/N=C/c1ccc(O)cc1,0.9,-4.5,9.5,-1.6,20.6,nt
Cc1c(OCc2ccccc2)c(=O)ccn1Cc1ccc(Cl)cc1,4.0,7.8,-4.1,-1.0,105.0*,27.5
CC(C)Oc1cc(O)c2c(=O)c(-c3ccc(O)cc3)coc2c1,6.2,-17.0,10.6,7.7,nt,19.8
CCOc1ccc(S(=O)(=O)N2CCCC(C(=O)Nc3cc(C)cc(C)c3)C2)cc1 (stereo unspecified),-1.2,-3.0,-15.4,0.3,nt,nt
C=CCSc1n[nH]c(-c2ccc(OCCCC)cc2)n1,5.0,2.8,-3.3,3.5,106.2*,97.3*
Cc1ccc2c(c1)c1c(n2CC(O)Cn2c(C)nc3ccccc32)CCCC1 (stereo unspecified),-1.4,20.1,17.7,-0.5,98.1*,81.7*
FC(F)(F)c1cccc(/C=N/NC(=S)NC2CCCCC2)c1,-0.2,14.0,-3.8,2.6,23.4,nt
COc1ccccc1CCC(=O)OCC(=O)Nc1c(C)nn(-c2ccccc2)c1C,-2.0,-3.6,-2.4,-1.1,nt,nt
Cc1ccccc1-c1noc(-c2ccc(O)cc2)n1,1.8,22.5,-27.1,2.7,104.5*,23.3
